Results taken from article PMC9447421 (FASEB BioAdvances, 2022).
Counter-ions that a name gives are not always drawn.

What was measured:
[1] = test system: hT2R4; conditions: human T2R4; cited from earlier work
[2] = target: T1, A. mexicanus T2R4 (Astyanax mexicanus, UniProt A0A3B1ICP8); assay: Calcium mobilization assay, HEK293T cells stably expressing T2R4; assay type: cell-based
T1 sequence (A0A3B1ICP8 2-338): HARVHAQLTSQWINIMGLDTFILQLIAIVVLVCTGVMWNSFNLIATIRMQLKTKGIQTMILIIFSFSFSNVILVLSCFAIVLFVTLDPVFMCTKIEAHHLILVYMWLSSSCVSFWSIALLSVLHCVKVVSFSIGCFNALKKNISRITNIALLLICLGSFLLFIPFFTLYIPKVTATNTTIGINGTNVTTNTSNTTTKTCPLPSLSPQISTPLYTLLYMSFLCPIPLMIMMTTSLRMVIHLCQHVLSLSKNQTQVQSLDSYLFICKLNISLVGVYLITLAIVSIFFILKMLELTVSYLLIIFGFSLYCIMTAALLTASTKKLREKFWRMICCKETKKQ

[3] = test system: canonical Gβγ‐PLC signaling pathway activated by T2Rs (T2R1); assay type: cell-based, Astyanax mexicanus; conditions: T2R1 cells; blocker 10 μM, 30 min pretreatment; brine shrimp 5 mg/ml
How it was run: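 HEK293T cells stably expressing FLAG-tagged fish T2R1, selected in hygromycin (200 μg/ml). Brine shrimp (300 mg ground food per 10 ml) and blockers prepared in assay buffer (1X HBSS, 20 mM HEPES). Cells loaded with Fluo-4 NW, 35 min at 37°C then 35 min at room temperature. Compounds added robotically on a FlexStation 3. Signal baseline-subtracted against parental HEK293T cells and reported as ΔRFU.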

[4] = test system: hT2R4; conditions: human T2R4; cited from earlier work; remark: listed apart in the source
[5] = test system: hT2R1; conditions: human T2R1; cited from earlier work

COc1ccc2c(c1)[C@]13CCCC[C@@H]1[C@H](C2)N(C)CC3 [DXM, dextromethorphan]
Activation of hT2R4 [1]: does not activate | EC50 [2]: 1430 µM

COc1ccc2c(c1)CC[C@@H]1[C@@H]2CC[C@]2(C)[C@@H](NCCCCCCN3C(=O)C=CC3=O)CC[C@@H]12 [U73122]
Effect of pretreatment on brine shrimp-induced calcium mobilization [3]: significant decrease in calcium mobilization

COc1ccc2c(c1)CC[C@@H]1[C@@H]2CC[C@]2(C)[C@@H](NCCCCCCN3C(=O)CCC3=O)CC[C@@H]12 [U73343]
Effect of pretreatment on brine shrimp-induced calcium mobilization [3]: no significant differences

O=C1OC2(c3ccccc31)c1ccc(O)c(O)c1Oc1c2ccc(O)c1O [gallein, Gallein]
Effect of pretreatment on brine shrimp-induced calcium mobilization [3]: significant decrease in calcium mobilization

C=C[C@H]1C[N@@]2CC[C@H]1C[C@H]2[C@H](O)c1ccnc2ccc(OC)cc12 [quinine, quinine hydrochloride]
Effect on hT2R4 expression (pharmacological chaperone) [4]: acts intracellularly to enhance hT2R4 expression | Activation of hT2R1 [5]: does not activate
